Measurements gathered from unrelated publications.
Compare with care: the assays were run in different laboratories.
Target: Bone morphogenetic protein receptor type-2 (BMPR2, Homo sapiens, UniProt Q13873)
Residues used in one study (Q13873 27-1038): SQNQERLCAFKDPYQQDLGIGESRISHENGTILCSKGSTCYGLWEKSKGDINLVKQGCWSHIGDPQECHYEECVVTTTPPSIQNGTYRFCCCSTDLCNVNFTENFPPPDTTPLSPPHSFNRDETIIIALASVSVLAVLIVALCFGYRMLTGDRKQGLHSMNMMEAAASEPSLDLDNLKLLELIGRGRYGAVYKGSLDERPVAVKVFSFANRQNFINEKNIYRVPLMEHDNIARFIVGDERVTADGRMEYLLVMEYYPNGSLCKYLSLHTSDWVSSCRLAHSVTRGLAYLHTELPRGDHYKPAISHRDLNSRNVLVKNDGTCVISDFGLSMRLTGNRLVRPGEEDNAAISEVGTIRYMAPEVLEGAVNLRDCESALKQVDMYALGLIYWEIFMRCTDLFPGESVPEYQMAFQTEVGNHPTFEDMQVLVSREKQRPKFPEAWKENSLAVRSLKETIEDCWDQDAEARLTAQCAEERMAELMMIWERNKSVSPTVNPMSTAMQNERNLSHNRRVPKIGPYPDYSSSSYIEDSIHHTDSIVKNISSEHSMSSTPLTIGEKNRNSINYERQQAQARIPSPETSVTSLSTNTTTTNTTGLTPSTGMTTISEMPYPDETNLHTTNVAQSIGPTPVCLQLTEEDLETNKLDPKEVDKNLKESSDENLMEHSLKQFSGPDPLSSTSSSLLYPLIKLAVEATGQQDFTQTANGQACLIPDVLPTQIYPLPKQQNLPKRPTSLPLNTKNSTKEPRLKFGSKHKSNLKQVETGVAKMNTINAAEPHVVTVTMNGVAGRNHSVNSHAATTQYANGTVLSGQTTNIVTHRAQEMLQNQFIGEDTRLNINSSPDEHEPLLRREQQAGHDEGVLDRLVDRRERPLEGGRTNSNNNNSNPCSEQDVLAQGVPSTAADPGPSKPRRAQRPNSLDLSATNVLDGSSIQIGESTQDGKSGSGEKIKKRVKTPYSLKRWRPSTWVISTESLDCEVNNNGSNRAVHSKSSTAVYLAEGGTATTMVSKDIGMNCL

SMILES	test	conditions	remaining binding [%]
c1cncc(-c2cccc(Nc3nccc(NC4CCCCC4)n3)c2)c1	binding, competition with immobilised ligand	10 µM	40
O=C(NCCCN1CCOCC1)c1ccc(Nc2nccc(-c3cc4ccccc4s3)n2)cc1	binding, competition with immobilised ligand	1 µM	66
CNCc1ccccc1-c1csc([C@@H](C)Nc2nc(C)nc3cc(OC)c(OC)cc23)c1	cell-free assay, competition with immobilised ligand	1 µM	100
CC(C)(C)c1ccc(-c2nc(CBr)nn2-c2cccc(O)c2)cc1	cell-free assay, competition with immobilised ligand	10 µM	81
O=C(c1ccc(Nc2ncc(Cl)c(-c3ccc(Cl)s3)n2)cc1)N1CCC(N2CCCC2)CC1	binding, competition with immobilised ligand	1 µM	28
Nc1ncc2c(n1)-c1c([nH]c3ccc(C#CC4CC4)cc13)CCCC2	binding, competition with immobilised ligand	1 µM	96
CCN1CCN(Cc2ccc(C(=O)Nc3ccc(C)c(Oc4ccc5c(c4)CC(=O)N5)c3)cc2C(F)(F)F)CC1	binding, competition with immobilised ligand	1 µM	100
CS(=O)(=O)N1CCCC(NC(=O)[C@H](CCC2CCCCC2)NC(=O)c2ccc(CNC(=O)c3cnc4ccccn34)cc2)C1 (stereo partly drawn)	cell-free assay, competition with immobilised ligand	0.1 µM	100
COc1ccnn2ncc(-c3ccnc(N(C)C)n3)c12	binding	1 µM	65
CNC(=O)[C@@H]1CC[C@@H](n2c(-c3ccc4cnccc4c3)nc3ccc(C(=O)NCc4cccc(C(N)=O)c4)cc32)C1	binding, competition with immobilised ligand	1 µM	0.25
Cc1cnn2ncc(-c3ccnc(N(C)C)n3)c2c1	binding	1 µM	99
O=C(c1ccc(Nc2ncc(Cl)c(-c3cc4ccccc4s3)n2)cc1)N1CCC(N2CCCC2)CC1	binding, competition with immobilised ligand	1 µM	29
CS(=O)(=O)c1cc(C2(NC(=O)c3cncc4c3cnn4-c3ccc(F)cc3)CC2)ccn1	cell-free assay, competition with immobilised ligand	1 µM	99
C[C@@H]1CN(c2ccc3ncc(-c4ccc5[nH]nc(C6CC6)c5c4)n3n2)C[C@H](C)O1	binding, competition with immobilised ligand	50 nM	89
c1cnn2ncc(-c3ccnc(N4CCC45COC5)n3)c2c1	binding	1 µM	68
NS(=O)(=O)c1cc(NC(=O)Cc2ccccc2)ccc1Oc1cccc(Cl)c1	cell-free assay, competition with immobilised ligand	1 µM	73
CN(c1nccc(-c2cnn3ncccc23)n1)C1CC1	binding	1 µM	100
CC(=O)N1CCC(c2ccc(C(=O)NC3=NCCN3)cc2C(F)(F)F)CC1	cell-free assay, competition with immobilised ligand	1 µM	100
C[C@@H]1CCN(c2nccc(-c3cnn4ncccc34)n2)C1	binding	1 µM	90
CCCCN(CCCC)C(=O)CN1C[C@@H](c2cc(OC)c3c(c2)OCO3)[C@H](C(=O)O)[C@H]1CC(C)(C)CCC	cell-free assay, competition with immobilised ligand	1 µM	86.7
N[C@@H]1CCN(c2nccc(-c3cnn4ncccc34)n2)C1	binding	1 µM	100
O=C(Nc1c[nH]nc1C(=O)NC1CCNCC1)c1cc(F)cc(F)c1	binding, competition with immobilised ligand	1 µM	100
COc1cccc(CNC(=O)c2nc3scc(COCc4ccc(C(=O)O)cc4)c3c(=O)[nH]2)c1	cell-free assay, competition with immobilised ligand	1 µM	71.8
F[C@@H]1CCN(c2nccc(-c3cnn4ncccc34)n2)C1	binding	1 µM	100
